Source: PubChem BioAssay
Mdm2-MdmX inh: human Mdm2/MdmX binding inhibition. O15151+Q00987. inhibition, % at 8 µM. 330,000 compounds, 3% hits. SaOS-2 split-luciferase Mdm2/MdmX complementation, luminescence;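 active = inhibition of at least 50% at 8 µM in the primary screen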
SKKanGAS inh: blocks kanamycin growth of S. pyogenes SKKanGAS strain; BacTiter-Glo, 6 h; inhibition, % at 7.5 µM; 300,000 compounds, 1.3% hits; AID 1662;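 active = mean replicate score, as percent of positive control median, at least 50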;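 note: strain carries kanamycin resistance gene driven by streptokinase promoter and grows in 40 µg/ml kanamycin; loss of luminescence reflects streptokinase promoter inhibition or plain growth inhibition; 0% = median of DMSO wells and 100% = positive control at its reference dose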
T cruzi inh: blocks replication of Trypanosoma cruzi | T. cruzi beta-gal in NIH3T3, luminescence, 90 h | inhibition, % (test concentration not listed) | 300,000 compounds, 1.4% hits;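 active = mean inhibition across valid replicates above about 55%, limit read from the data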;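 note: signal also drops with host cell toxicity which is not excluded here; 0% = plate median of DMSO wells and 100% = zero luminescence signal; higher percent means less beta-gal luminescence so fewer parasites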
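Material: NIH/3T3 host cells with β-galactosidase reporter T. cruzi; Input: 5,000 host fibroblasts per well; Medium: DMEM, 2% fetal bovine serum; Compound: 50 nL DMSO compound solution per well; Schedule: 3 h host attachment, then at least 90 h co-culture; Detection: luminescent β-galactosidase signal after 60 min lysis.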
L major viab: reduces viability of Leishmania major promastigotes; inhibition, % at 10 µM; AID 1063; resazurin fluorescence viability; 200,000 compounds, 9% hits; in the data active = inhibition above about 50%;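 note: promastigotes grown with compound for 44 hours at 28 °C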
CSC inhib: cancer stem cell inhibition; cancer stem cell-like cells viability, luminescence; AID 2717; inhibition, % at 7.5 µM; 300,000 compounds, 1.1% hits; in the data active = inhibition above about 75%; tested in HMLE shEcad cells
Beta cell apopt: blocks beta cell apoptosis. INS-1E cytokine-induced death, ATP luminescence, 48 h; percent of positive-control rescue, neutral wells zero. protection from apoptosis, % (test concentration not listed). 300,000 compounds, 0.8% hits;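 active = Every replicate reaches about 75%, or at least half do and their mean reaches it too, limit read from the data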;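 note: 0% = cytokine-treated negative control wells and 100% = positive control rescue; higher means more ATP so stronger rescue from cytokine killing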
* marks the source's active call; other numbers are inactive results; nt = no result shown. In the library only some 9.4% were active in any assay of this set; here they are far more common.

SMILES | Mdm2-MdmX inh | SKKanGAS inh | T cruzi inh | L major viab | CSC inhib | Beta cell apopt
Cc1nn(-c2ccccc2)c(C)c1C(=O)NNC(=O)C(F)(F)F | 5 | 5 | -10 | nt | -4 | nt
Cc1cc(N/N=C/c2cccc(Br)c2)nc2ccccc12 | -201 | 91* | 30 | 61* | 13 | 6
Cc1ccc(NC(=O)CN(C)C(=O)Cn2ncc(Cl)c(Cl)c2=O)cc1 | nt | -2 | -14 | 73* | 110* | -6
O=C(NC1CC1)c1nc(Cn2cc([N+](=O)[O-])cn2)no1 | 14 | 2 | -12 | nt | nt | nt
CC(CCc1ccccc1)NC(=O)C(Cc1ccccc1)NS(=O)(=O)c1cccs1 (stereo not given) | 7 | 1 | -9 | 89* | -5 | 7
COCCCNC(=O)c1c[nH]c2ccc(S(=O)(=O)N3CCc4ccccc43)cc2c1=O | 26 | 9 | -1 | 2 | 14 | -3
CCC(=O)Oc1ccc(-c2nc(-c3cccnc3)no2)cc1 | -29 | 56* | -2 | -4 | 11 | 2
CN(CC(=O)Nc1ccccc1Cl)C(=O)c1ccc(-c2cccc(C(F)(F)F)c2)o1 | -11 | 5 | 10 | nt | nt | -1
CC(C)Oc1ccc(C(=O)/C=C2/C(=O)Nc3ccccc32)cc1 | 32 | 12 | 10 | nt | 102* | 10
CCCCc1oc2ccccc2c1C(=O)c1cc(I)c(OCCN(CC)CC)c(I)c1 | 42 | 106* | 38 | 99* | 89* | 4
Cc1ccc(C)c(NC(=O)CN2C(=O)NC(C)(c3ccc4c(c3)OCCO4)C2=O)c1 (stereo not given) | 3 | nt | nt | nt | nt | -1
CCOc1ccccc1NC(=O)C(NCCN(C)C)c1ccccc1 (stereo not given) | 11 | 1 | 21 | 4 | -22 | -6
CCC(CC)NC(=O)Nc1cccc(C)c1C | 5 | -1 | -7 | 3 | 1 | -1
O=[N+]([O-])c1cccc(/C=N\N=C2c3ccccc3-c3ccccc32)c1O | -7 | -1 | 10 | 74* | -10 | -1
Cc1ccc(S(=O)(=O)N2CCN(C(=O)CN3CCc4ccccc4C3)CC2)cc1 | 12 | -4 | 17 | 88* | 10 | nt
COc1ccc(C(=O)CCc2nc3ccccc3s2)cc1 | -11 | -12 | -7 | 1 | nt | nt
CCN1CCN(c2oc(-c3ccccc3)nc2S(=O)(=O)c2ccc(C)cc2)CC1 | 7 | nt | nt | nt | nt | nt
CC1(C)Cc2ccccc2C(CSc2ccccc2C(=O)O)=N1 | 22 | 2 | 20 | -2 | 76* | -3
CC(=O)c1cccc(Nc2cc(C)nc3ccc(C)cc23)c1 | 29 | -3 | 7 | nt | -2 | 10
CCOC(=O)c1c2ccc(OCC(=O)NN)cc2n2ccccc12 | 8 | 12 | -7 | 6 | 38 | -5
O=[N+]([O-])c1nn(-c2cccc(Cl)c2)n(O)c1=NCc1cccnc1 | -2 | -6 | 16 | 21 | -2 | 2
CCOC(=O)c1c(NC(=O)Cc2ccccc2)sc2c1CCN(C)C2 | 22 | -4 | 55* | nt | -8 | -8
O=C(NCCc1c[nH]c2ccccc12)C1CCC(Cn2c(=S)[nH]c3ccccc3c2=O)CC1 (stereo not given) | 18 | 33 | 75* | 100* | 76* | 11
CCOc1ccc(S(=O)(=O)N2CCN(C(=O)c3cc4c(s3)CCCC4)CC2)cc1 | 48 | 9 | -2 | 78* | -4 | 13
CCC(C)(C)NC(=O)C(c1ccc(OC)cc1)N(Cc1ccco1)C(=O)CCC(=O)Nc1cc(C)on1 (stereo not given) | 4 | 9 | -5 | 96* | -3 | -2
SMILES | Mdm2-MdmX inh | SKKanGAS inh | T cruzi inh | L major viab | CSC inhib | Beta cell apopt
c1ccc(CCn2nnnc2C(c2cccnc2)N2CCN(c3nc4ccccc4s3)CC2)cc1 (stereo not given) | 30 | 14 | 60* | 100* | 18 | 7
COc1ccc2oc(=O)c(C(=O)Nc3ccccc3O)cc2c1 | -241 | 9 | 0 | nt | 2 | 2
CN(C)CCOC(=O)c1ccc2c(c1)S(=O)(=O)c1ccccc1C2=O | 1 | 0 | -7 | nt | -7 | -11
CCc1ccc(NC(=O)COC(=O)c2ccc(Cl)c(S(=O)(=O)N3CCCCCC3)c2)cc1 | -10 | 6 | -8 | 63* | 23 | 3
COc1ccc(-n2cc(CN3CCC(OC)CC3)c(-c3cccc(F)c3)n2)cc1 | 0 | -4 | 18 | 9 | -2 | 3
CC(C)[C@H](NC(=O)OC(C)(C)C)c1nnc(S(=O)(=O)Cc2c(F)cccc2Cl)o1 | 30 | -7 | -56 | nt | 44 | 7
O=C(Nc1ccc(-c2noc(-c3cccs3)n2)cc1)c1cccnc1 | -73 | 1 | 21 | -1 | 16 | 99*
Cc1ccc(-n2ncc3c2CCCC3NC(=O)c2ocnc2C)cc1C (stereo not given) | 36 | 2 | -91 | nt | 4 | 80*
O=C1/C(=C\c2ccc(O)c(O)c2)C(c2ccccc2)=NN1c1ccccc1 | nt | -2 | 4 | 99* | nt | nt
